Experimental data taken from ChEMBL document CHEMBL6087468, “TKK130 is a 3-Hydroxy-Propanamidine (HPA) with Potent Antimalarial In Vivo Activity and a High Barrier to Resistance” (J Med Chem, 2025).
Blank lines part the entries; values can stand above or below the molecule they belong to. Active and inactive are the calls of the source. The calls are words filed in the database; no cut-off is given here.

Legend:
[1] = Plasma protein binding in plasma (unknown origin) at 25 ng/ml measured after 24 hrs by dilution method; type: ADME, cell-free
Summary of the method: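 Equilibrium dialysis with donor plasma diluted 1:10 or 1:20 in 0.9% saline, spiked at 25 ng/mL, against 0.9% saline acceptor for 24 h at 37 °C. Concentrations by LC–MS/MS against diluted-plasma calibration curves; unbound fraction (acceptor/donor) back-calculated to undiluted plasma; triplicate; itraconazole reference.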

[2] = Plasma protein binding in plasma (unknown origin) at 25 ng/ml measured after 24 hrs by standard equilibrium dialysis assay; type: ADME, cell-free; conditions: read-out: PPB (converted)
Summary of the method: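 Standard equilibrium dialysis (6 kDa regenerated cellulose membrane): donor plasma spiked at 25 ng/mL, acceptor 0.9% saline, 24 h at 37 °C. Acetonitrile precipitation of plasma, methanol added to acceptor; LC–MS/MS with calibration curves in each medium; fraction bound corrected for volume shift; triplicate; itraconazole reference.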

Plasmodium berghei [3] = assay: In vivo antiplasmodial activity against Plasmodium berghei infected mouse model assessed as parasitemia suppression in blood at 30 mg/kg, po treated 4 times measured at 96 hrs post infection by fluorescence-activated cell sorting (FACS) analysis; type: functional
Plasmodium berghei [4] = assay: In vivo antiplasmodial activity against Plasmodium berghei infected mouse model assessed as curation rate at 30 mg/kg, po treated 4 times measured at 96 hrs post infection by fluorescence-activated cell sorting (FACS) analysis; type: functional
Plasmodium berghei [5] = assay: In vivo antiplasmodial activity against Plasmodium berghei infected mouse model assessed as mean survival time at 30 mg/kg, po treated 4 times measured at 96 hrs post infection by fluorescence-activated cell sorting (FACS) analysis (reference value: 4 days); type: functional
Plasmodium falciparum [6] = assay: (§1) Antimalarial activity against chloroquine, sulfadoxine, and pyrimethamine-resistant Plasmodium falciparum Dd2 infected in erythrocyte assessed as reduction in number of viable parasites at 10 times IC50 concentration treated for 120 hrs followed by allowed to recover in drug-free medium for 28 days by HRP2-ELISA analysis; type: functional, organism-based
[7] = Metabolic stability in human liver microsomes assessed as intrinsic clearance at 50 ug/ml measured up to 60 mins; type: ADME, Microsome; conditions: dose 50 µg/ml; for microsomal CLint at 50 ug/ml: liver microsomes, read-out: CLH
Summary of the method: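 Pooled human liver microsomes (150 donors) in 0.1 M potassium phosphate buffer pH 7.4, cosolvent method, analyte at 1 μM final; reactions stopped with ice-cold acetonitrile at 0, 15, 30, 45, 60 min; LC–MS/MS. Clint from ke (negative slope of ln peak-area ratio vs time) via t1/2 = ln2/ke; triplicate; no-cofactor negative control and blank run.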

Hemozoin = assay: Inhibition of beta-hematin formation assessed as formation of bis-pyridyl heme complex incubated for 4 to 5 hrs by Nonidet-40 based plate reader assay
[8] = Cytotoxicity against human HEK293 cells assessed as cell viability measured after 24 hrs by neutral red assay; type: toxicity, cell-based
Plasmodium knowlesi = assay: Antiplasmodial activity against Plasmodium Knowlesi inhibition of parasite growth measured after 48 hrs incubation by Sybr-green assay; type: functional, organism-based
Plasmodium falciparum [9] = assay: Antimalarial activity against multidrug-resistant Plasmodium falciparum Dd2 harboring pfcrt, pfmdr1, pfdhfr, pfdhps mutated loci assessed as inhibition of parasite growth incubated for 48 hrs by [3H]hypoxanthine incorporation assay; type: functional, organism-based
[10] = Cytotoxicity against human HeLa cells assessed as cell viability measured after 24 hrs by neutral red assay; type: toxicity, cell-based
Plasmodium falciparum [11] = assay: Antimalarial activity against multidrug-resistant Plasmodium falciparum RF12 (PH-1263-C) harboring pfcrt, pfmdr1, pfdhfr, pfdhps and pfK13 plasmepsin II mutated loci assessed as inhibition of parasite growth incubated for 48 hrs by [3H]hypoxanthine incorporation assay; type: functional, organism-based
Plasmodium falciparum [12] = assay: Antimalarial activity against multidrug-resistant Plasmodium falciparum TM90C2b harboring pfcrt, pfmdr1, pfdhfr, pfdhps and pfcytb-Q0 mutated loci assessed as inhibition of parasite growth incubated for 48 hrs by [3H]hypoxanthine incorporation assay; type: functional, organism-based
Plasmodium falciparum [13] = assay: Antimalarial activity against chloroquine, sulfadoxine, and pyrimethamine-resistant Plasmodium falciparum Dd2 infected in erythrocytes measured after 3 days by HRP2-ELISA analysis; type: functional, organism-based; conditions: Dd2, Erythrocyte, 72 h
[14] = Selectivity index, ratio of IC50 for antimalarial activity against Plasmodium falciparum 3D7 to IC50 for cytotoxicity against human HEK293 cells; conditions: HEK293 cells and Plasmodium falciparum 3D7
Plasmodium falciparum [15] = assay: as §1, with “72” for “120”; type: functional, organism-based
Plasmodium falciparum [16] = assay: Antimalarial activity against Plasmodium falciparum K1 infected in human erythrocytes assessed as inhibition of parasite growth measured after 48 hrs incubation by [3H]hypoxanthine incorporation assay; type: functional, organism-based; conditions: K1, Erythrocyte
Plasmodium berghei [17] = assay: In vivo antiplasmodial activity against Plasmodium berghei infected mouse model assessed as parasitemia suppression in blood at 3 mg/kg, po treated 4 times measured at 96 hrs post infection by fluorescence-activated cell sorting (FACS) analysis; type: functional
Plasmodium falciparum [18] = assay: Antimalarial activity against chloroquine-sensitive Plasmodium falciparum 3D7 infected in erythrocytes measured after 3 days by HRP2-ELISA analysis; type: functional, organism-based; conditions: 3D7, Erythrocyte, 72 h
Plasmodium berghei [19] = assay: In vivo antiplasmodial activity against Plasmodium berghei infected mouse model assessed as mean survival time at 50 mg/kg, po treated 4 times measured at 96 hrs post infection by fluorescence-activated cell sorting (FACS) analysis (reference value: 4 days); type: functional
[20] = Cytotoxicity against human HepG2 cells assessed as cell viability measured after 24 hrs by neutral red assay; type: toxicity, cell-based
Plasmodium berghei [21] = assay: In vivo antiplasmodial activity against Plasmodium berghei infected mouse model assessed as curation rate at 10 mg/kg, po treated 4 times measured at 96 hrs post infection by fluorescence-activated cell sorting (FACS) analysis; type: functional
Plasmodium falciparum [22] = assay: as §1, with “24” for “120”; type: functional, organism-based
Plasmodium berghei [23] = assay: In vivo antiplasmodial activity against Plasmodium berghei infected mouse model assessed as mean survival time at 10 mg/kg, po treated 4 times measured at 96 hrs post infection by fluorescence-activated cell sorting (FACS) analysis (reference value: 4 days); type: functional
Plasmodium berghei [24] = assay: In vivo antiplasmodial activity against Plasmodium berghei infected mouse model assessed as parasitemia suppression in blood at 50 mg/kg, po treated 4 times measured at 96 hrs post infection by fluorescence-activated cell sorting (FACS) analysis; type: functional
Plasmodium falciparum [25] = assay: Antimalarial activity against Plasmodium falciparum NF54 infected in human erythrocytes assessed as inhibition of parasite growth measured after 48 hrs incubation by [3H]hypoxanthine incorporation assay; type: functional, organism-based; conditions: NF54, Erythrocyte
[26] = Selectivity index, ratio of IC50 for antimalarial activity against Plasmodium falciparum 3D7 to IC50 for cytotoxicity against human HeLa cells; conditions: HeLa cells and Plasmodium falciparum 3D7
[27] = Selectivity index, ratio of IC50 for antimalarial activity against Plasmodium falciparum 3D7 to IC50 for cytotoxicity against human HepG2 cells; conditions: HepG2 cells and Plasmodium falciparum 3D7
Plasmodium berghei [28] = assay: In vivo antiplasmodial activity against Plasmodium berghei infected mouse model assessed as parasitemia suppression in blood at 10 mg/kg, po treated 4 times measured at 96 hrs post infection by fluorescence-activated cell sorting (FACS) analysis; type: functional
Plasmodium falciparum [29] = assay: Induction of resistance development in Plasmodium falciparum Dd2 Pol delta at 2 x 10^7 initial inoculum per flask measured by growth inhibition assay; type: functional, organism-based
Summary of the method: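 Recrudescent Dd2-Polδ parasites from DSM265 selection, compared with the parent line in the growth inhibition assay to measure the IC50 shift.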

Plasmodium falciparum [30] = assay: Induction of resistance development in Plasmodium falciparum Dd2 Pol delta at 2 x 10^7 initial inoculum per flask by single-step selection assay; type: functional, organism-based
Plasmodium falciparum [31] = assay: Induction of resistance development in Plasmodium falciparum Dd2 Pol delta at 2 x 10^7 initial inoculum per flask measured on day 16 by single-step selection assay; type: functional, organism-based

fraction unbound at 24 h, 25 ng/ml [1]: 0.004
fraction unbound at 24 h, 25 ng/ml [2]: 0.016
Structure (SMILES): CCC(C)n1ncn(-c2ccc(N3CCN(c4ccc(OCC5COC(Cn6cncn6)(c6ccc(Cl)cc6Cl)O5)cc4)CC3)cc2)c1=O (stereo unspecified) [ITRACONAZOLE]

Structure (SMILES): C[C@@H]1CC[C@H]2[C@@H](C)C(=O)O[C@@H]3O[C@@]4(C)CC[C@@H]1[C@]32OO4 [ARTEMISININ]
Activity (Plasmodium berghei [3]): 99%
Activity (Plasmodium berghei [4]): 0%
MSD (Plasmodium berghei [5]): 9 days

Structure (SMILES): O=C1C(O)=C([C@H]2CC[C@H](c3ccc(Cl)cc3)CC2)C(=O)c2ccccc21
Activity (Plasmodium falciparum [6]): Active; Compound Exhibited Slower Acting

microsomal CLint at 50 ug/ml [7]: 26.9 µL/min/mg
IC50 (Hemozoin): 13.4 µM
Structure (SMILES): CCCCN(CCCC)CCC(O)c1cc2c(Cl)cc(Cl)cc2c2cc(C(F)(F)F)ccc12 (stereo unspecified) [HALOFANTRINE]

Structure (SMILES): CCN(CC)CCCC(C)Nc1ccnc2cc(Cl)ccc12 (stereo unspecified) [CHLOROQUINE]
microsomal CLint at 50 ug/ml [7]: < 7 µL/min/mg
IC50 at 24 h [8]: > 1000 µM
IC50 (Plasmodium knowlesi): 0.016 µM
Activity (Plasmodium berghei [3]): 99.9%
IC50 (Plasmodium falciparum [9]): 0.015 µM
IC50 at 24 h [10]: > 1000 µM
Activity (Plasmodium berghei [4]): 0%
IC50 (Plasmodium falciparum [11]): 0.004 µM
IC50 (Plasmodium falciparum [12]): 0.013 µM
MSD (Plasmodium berghei [5]): 21 days

Structure (SMILES): COc1ccc(/N=C(\N)CC(O)c2cc3c(F)cc(F)cc3c3cc(C(F)(F)F)ccc23)cc1 (stereo unspecified)
CLint ([7]; microsomes, 1 h): 13.6 µL/min/mg
Activity (Plasmodium falciparum [6]): Active
IC50 (Plasmodium falciparum [13]): 0.012 µM
selectivity ratio [14]: 7360
Activity (Plasmodium falciparum [15]): Active
Activity (Plasmodium berghei [3]): 99.9%
IC50 (Plasmodium falciparum [16]): 0.006 µM
Activity (Plasmodium berghei [17]): 0%
IC50 (Plasmodium falciparum [18]): 0.005 µM
MSD (Plasmodium berghei [19]): 27 days
IC50 at 24 h [20]: 4.2 µM
Activity (Plasmodium berghei [21]): 0%
Activity (Plasmodium falciparum [22]): Active; Compound Exhibited Fast-Acting Than Dihydroartemisinin
MSD (Plasmodium berghei [23]): 17 days
Activity (Plasmodium berghei [24]): 99.8%
IC50 (Plasmodium falciparum [25]): 0.016 µM
selectivity ratio [26]: 9220
MSD (Plasmodium berghei [5]): 28 days
selectivity ratio [27]: 860
Activity (Plasmodium berghei [28]): 99.9%
IC50 (Hemozoin): 8.4 µM

Structure (SMILES): CCCCN(CCCC)CC(O)c1cc(Cl)cc2c1-c1ccc(Cl)cc1/C2=C/c1ccc(Cl)cc1 (stereo unspecified) [LUMEFANTRINE]
IC50 (Plasmodium falciparum [13]): 0.002 µM
Activity (Plasmodium berghei [3]): 99.8%
IC50 (Plasmodium falciparum [16]): 0.001 µM
IC50 (Plasmodium falciparum [18]): 0.006 µM
IC50 at 24 h [20]: > 20 µM
IC50 (Plasmodium falciparum [25]): 0.005 µM
MSD (Plasmodium berghei [5]): >30 days
selectivity ratio [27]: > 20

Structure (SMILES): Cc1cc(Nc2ccc(S(F)(F)(F)(F)F)cc2)n2nc(C(C)(F)F)nc2n1 [DSM-265]
IC50 (Plasmodium falciparum [29]): 0.232 µM
IC50 (Plasmodium falciparum [30]): 0.0102 µM
Activity (Plasmodium falciparum [31]): Not active; Recrudescence Of Parasite Observed

Structure (SMILES): CCc1nc(N)nc(N)c1-c1ccc(Cl)cc1
Activity (Plasmodium falciparum [15]): Active; Compound Exhibited Slower Acting
